Legend:
[1] = Cellular uptake in human T lymphocytes at 3 to 20 uM after 3 hrs by LC-MS/MS analysis relative to azithromycin; format: ADME, cell-based; conditions: t-cell
Outline: (§1)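 Cells (primary human BSMC, MDM, NHBE, PMN, T-lymphocytes, NHLF, or NCI-H292 lung carcinoma line) incubated 3 h with 3-20 μM macrolide; extracellular drug removed (PMNs washed through silicone oil, NCI-H292 washed with ice-cold PBS). Intracellular drug quantified by LC-MS/MS; accumulation expressed as % of azithromycin accumulation measured in the same experiment. Azithromycin reference run at 10 μM, normalized to total protein.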

[2] = Cellular uptake in human T lymphocytes assessed as compound retention at 3 to 20 uM incubated for 3 hrs followed by drug washout measured after 3 hrs by LC-MS/MS analysis relative to initial drug accumulation; format: ADME, cell-based; conditions: t-cell
Outline: (§2)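 Cells loaded 3 h with 3-20 μM macrolide, then incubated 3 h in drug-free medium. Intracellular drug measured by LC-MS/MS before and after washout. Retention given as percentage of initially accumulated compound remaining in cells after washout.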

[3] = Cellular uptake in human PMNC assessed as compound retention at 3 to 20 uM incubated for 3 hrs followed by drug washout measured after 3 hrs by LC-MS/MS analysis relative to initial drug accumulation; format: ADME; outline: as §2
[4] = Cellular uptake in human MDM at 3 to 20 uM after 3 hrs by LC-MS/MS analysis relative to azithromycin; format: ADME; outline: as §1
[5] = Cellular uptake in human MDM assessed as compound retention at 3 to 20 uM incubated for 3 hrs followed by drug washout measured after 3 hrs by LC-MS/MS analysis relative to initial drug accumulation; format: ADME; outline: as §2
[6] = Cellular uptake in human BSMC assessed as compound retention at 3 to 20 uM incubated for 3 hrs followed by drug washout measured after 3 hrs by LC-MS/MS analysis relative to initial drug accumulation; format: ADME; outline: as §2
[7] = Cellular uptake in human BSMC at 3 to 20 uM after 3 hrs by LC-MS/MS analysis relative to azithromycin; format: ADME; outline: as §1
[8] = tested on: NCI-H292; experiment: Cellular uptake in human […] cells at 3 to 20 uM after 3 hrs by LC-MS/MS analysis relative to azithromycin; format: ADME, cell-based; conditions: nci-h292, 3 h; outline: as §1
[9] = Cellular uptake in normal human lung fibroblast at 3 to 20 uM after 3 hrs by LC-MS/MS analysis relative to azithromycin; format: ADME; outline: as §1
[10] = Cellular uptake in human PMNC at 3 to 20 uM after 3 hrs by LC-MS/MS analysis relative to azithromycin; format: ADME; outline: as §1
[11] = Cellular uptake in human NHBE assessed as compound retention at 3 to 20 uM incubated for 3 hrs followed by drug washout measured after 3 hrs by LC-MS/MS analysis relative to initial drug accumulation; format: ADME; outline: as §2
[12] = Cellular uptake in normal human lung fibroblasts assessed as compound retention at 3 to 20 uM incubated for 3 hrs followed by drug washout measured after 3 hrs by LC-MS/MS analysis relative to initial drug accumulation; format: ADME; outline: as §2
[13] = Cellular uptake in human NHBE at 3 to 20 uM after 3 hrs by LC-MS/MS analysis relative to azithromycin; format: ADME; outline: as §1
[14] = tested on: NCI-H292; experiment: Cellular uptake in human NCI-H292 cells assessed as compound retention at 3 to 20 uM incubated for 3 hrs followed by drug washout measured after 3 hrs by LC-MS/MS analysis relative to initial drug accumulation; format: ADME, cell-based; conditions: nci-h292, 3 h; outline: as §2

Question: For `CC[C@H]1OC(=O)[C@H](C)[C@@H](O[C@H]2C[C@@](C)(OC)[C@@H](OC(=O)CN(CC)CC)[C@H](C)O2)[C@H](C)[C@@H](O[C@@H]2O[C@H](C)C[C@H](N(C)C)[C@H]2O)[C@](C)(OC)C[C@@H](C)C(=O)N[C@H](C)[C@@H](O)[C@]1(C)O`, which Drug uptake [1] is on record?
Answer: The Drug uptake was 41%.

Question: What about the Drug uptake [2] of the same compound?
Answer: Its Drug uptake is 6%.

Question: What about the Drug uptake [3] of the same compound?
Answer: Its Drug uptake is 74%.

Question: What about the Drug uptake [4] of the same compound?
Answer: Its Drug uptake is 148%.

Question: And the Drug uptake [5]?
Answer: The Drug uptake was 56%.

Question: And the Drug uptake [6]?
Answer: The Drug uptake was 27%.

Question: What about the Drug uptake [7] of the same compound?
Answer: Its Drug uptake is 83%.

Question: And the Drug uptake [8]?
Answer: Its Drug uptake is 121%.

Question: What about the Drug uptake [9] of the same compound?
Answer: Its Drug uptake is 256%.

Question: What about the Drug uptake [10] of the same compound?
Answer: Its Drug uptake is 118%.

Question: And the Drug uptake [11]?
Answer: The Drug uptake was 33%.

Question: And the Drug uptake [12]?
Answer: The Drug uptake was 63%.

Question: And the Drug uptake [13]?
Answer: The Drug uptake was 101%.

Question: What about the Drug uptake [14] of the same compound?
Answer: The Drug uptake was 48%.

Question: Which results are given for `CCCCCCCC(=O)NCCCN(C)[C@H]1C[C@@H](C)O[C@@H](O[C@@H]2[C@@H](C)[C@H](O[C@H]3C[C@@](C)(OC)[C@@H](O)[C@H](C)O3)[C@@H](C)C(=O)O[C@H](CC)[C@@](C)(O)[C@H](O)[C@@H](C)N(C)C[C@H](C)C[C@@]2(C)O)[C@@H]1O`?
Answer: Drug uptake [1]: 460%; Drug uptake [2]: 19%; Drug uptake [3]: 85%; Drug uptake [4]: 1235%; Drug uptake [5]: 100%; Drug uptake [6]: 47%; Drug uptake [7]: 598%; Drug uptake [8]: 457%; Drug uptake [9]: 1699%; Drug uptake [10]: 663%; Drug uptake [11]: 57%; Drug uptake [12]: 78%; Drug uptake [13]: 422%; Drug uptake [14]: 51%

Question: For `CCCCCCCC(=O)NCCCN1C[C@H](C)C[C@@](C)(O)[C@H](O[C@@H]2O[C@H](C)C[C@H](N(C)C)[C@H]2O)[C@@H](C)[C@H](O[C@H]2C[C@@](C)(OC)[C@@H](O)[C@H](C)O2)[C@@H](C)C(=O)O[C@H](CC)[C@@](C)(O)[C@H](O)[C@H]1C`, which Drug uptake [1] is on record?
Answer: The Drug uptake was 127%.

Question: And the Drug uptake [2]?
Answer: Its Drug uptake is 30%.

Question: What about the Drug uptake [3] of the same compound?
Answer: Its Drug uptake is 77%.

Question: What about the Drug uptake [4] of the same compound?
Answer: Its Drug uptake is 120%.

Question: And the Drug uptake [5]?
Answer: The Drug uptake was 83%.

Question: And the Drug uptake [6]?
Answer: The Drug uptake was 57%.

Question: And the Drug uptake [7]?
Answer: The Drug uptake was 111%.

Question: What about the Drug uptake [8] of the same compound?
Answer: The Drug uptake was 207%.

Question: And the Drug uptake [9]?
Answer: The Drug uptake was 122%.

Question: What about the Drug uptake [10] of the same compound?
Answer: The Drug uptake was 146%.

Question: And the Drug uptake [11]?
Answer: Its Drug uptake is 71%.

Question: And the Drug uptake [12]?
Answer: Its Drug uptake is 84%.

Question: What about the Drug uptake [13] of the same compound?
Answer: The Drug uptake was 135%.

Question: And the Drug uptake [14]?
Answer: The Drug uptake was 69%.

Question: What does the source list for `CC[C@H]1OC(=O)[C@H](C)[C@@H](O[C@H]2C[C@@](C)(OC)[C@@H](O)[C@H](C)O2)[C@H](C)[C@@H](O[C@@H]2O[C@H](C)C[C@H](N(C)C)[C@H]2O)[C@](C)(OC)C[C@@H](C)C(=O)N[C@H](C)[C@@H](O)[C@]1(C)O`?
Answer: Drug uptake [1]: 5%; Drug uptake [2]: 2%; Drug uptake [3]: 37%; Drug uptake [4]: 11%; Drug uptake [5]: 8%; Drug uptake [6]: 0%; Drug uptake [7]: 5%; Drug uptake [8]: 10%; Drug uptake [9]: 9%; Drug uptake [10]: 13%; Drug uptake [11]: 16%; Drug uptake [12]: 35%; Drug uptake [13]: 11%; Drug uptake [14]: 23%

Question: Which results are given for `CC[C@H]1OC(=O)[C@H](C)[C@@H](O)[C@H](C)[C@@H](O)[C@](C)(O)C[C@@H](C)CN(C)[C@H](C)[C@@H](O)[C@]1(C)O` [AZITHROMYCIN AGLYCONE]?
Answer: Drug uptake [1]: 5%; Drug uptake [2]: 1%; Drug uptake [3]: 0%; Drug uptake [4]: 28%; Drug uptake [5]: 3%; Drug uptake [6]: 0%; Drug uptake [7]: 9%; Drug uptake [8]: 13%; Drug uptake [9]: 54%; Drug uptake [10]: 17%; Drug uptake [11]: 0%; Drug uptake [12]: 0%; Drug uptake [13]: 8%; Drug uptake [14]: 0%

Question: For `CC[C@H]1OC(=O)[C@H](C)[C@@H](O[C@H]2C[C@@](C)(OC)[C@@H](O)[C@H](C)O2)[C@H](C)[C@@H](O[C@@H]2O[C@H](C)C[C@H](N(C)C)[C@H]2O)[C@](C)(O)C[C@@H](C)CN(C)[C@H](C)[C@@H](O)[C@]1(C)O` [AZITHROMYCIN], which Drug uptake [1] is on record?
Answer: Its Drug uptake is 100%.

Question: What about the Drug uptake [2] of the same compound?
Answer: The Drug uptake was 38%.

Question: And the Drug uptake [3]?
Answer: Its Drug uptake is 79%.

Question: And the Drug uptake [4]?
Answer: The Drug uptake was 100%.

Question: And the Drug uptake [5]?
Answer: The Drug uptake was 93%.

Question: And the Drug uptake [6]?
Answer: The Drug uptake was 54%.

Question: And the Drug uptake [7]?
Answer: The Drug uptake was 100%.

Question: And the Drug uptake [8]?
Answer: The Drug uptake was 100%.

Question: What about the Drug uptake [9] of the same compound?
Answer: The Drug uptake was 100%.

Question: And the Drug uptake [10]?
Answer: Its Drug uptake is 100%.

Question: And the Drug uptake [11]?
Answer: The Drug uptake was 63%.

Question: What about the Drug uptake [12] of the same compound?
Answer: The Drug uptake was 80%.

Question: What about the Drug uptake [13] of the same compound?
Answer: The Drug uptake was 100%.

Question: And the Drug uptake [14]?
Answer: Its Drug uptake is 77%.

Question: For `CC[C@H]1OC(=O)[C@H](C)[C@@H](O[C@H]2C[C@@](C)(OC)[C@@H](O)[C@H](C)O2)[C@H](C)[C@@H](O[C@@H]2O[C@H](C)C[C@H](N(C)C)[C@H]2O)[C@](C)(OC)C[C@@H](C)C(=O)[C@H](C)[C@@H](O)[C@]1(C)O` [CLARITHROMYCIN], which Drug uptake [1] is on record?
Answer: The Drug uptake was 16%.

Question: What about the Drug uptake [2] of the same compound?
Answer: Its Drug uptake is 2%.

Question: What about the Drug uptake [3] of the same compound?
Answer: The Drug uptake was 2%.

Question: And the Drug uptake [4]?
Answer: The Drug uptake was 66%.

Question: And the Drug uptake [5]?
Answer: Its Drug uptake is 4%.

Question: What about the Drug uptake [6] of the same compound?
Answer: The Drug uptake was 1%.

Question: What about the Drug uptake [7] of the same compound?
Answer: The Drug uptake was 36%.

Question: What about the Drug uptake [8] of the same compound?
Answer: Its Drug uptake is 35%.

Question: And the Drug uptake [9]?
Answer: Its Drug uptake is 127%.

Question: And the Drug uptake [10]?
Answer: Its Drug uptake is 36%.

Question: And the Drug uptake [11]?
Answer: The Drug uptake was 0%.

Question: What about the Drug uptake [12] of the same compound?
Answer: The Drug uptake was 1%.

Question: And the Drug uptake [13]?
Answer: The Drug uptake was 25%.

Question: What about the Drug uptake [14] of the same compound?
Answer: The Drug uptake was 1%.

Question: Which Drug uptake [1] does the source give for `CC[C@H]1OC(=O)[C@H](C)[C@@H](O)[C@H](C)[C@@H](O[C@@H]2O[C@H](C)C[C@H](N(C)C)[C@H]2O)[C@](C)(O)C[C@@H](C)CN(C)[C@H](C)[C@@H](O)[C@]1(C)O` [DESCLADINOSYL AZITHROMYCIN] here?
Answer: Its Drug uptake is 52%.

Question: And the Drug uptake [2]?
Answer: Its Drug uptake is 46%.

Question: What about the Drug uptake [3] of the same compound?
Answer: The Drug uptake was 68%.

Question: And the Drug uptake [4]?
Answer: Its Drug uptake is 79%.

Question: And the Drug uptake [5]?
Answer: The Drug uptake was 81%.

Question: What about the Drug uptake [6] of the same compound?
Answer: The Drug uptake was 63%.

Question: What about the Drug uptake [7] of the same compound?
Answer: The Drug uptake was 75%.

Question: What about the Drug uptake [8] of the same compound?
Answer: The Drug uptake was 56%.

Question: And the Drug uptake [9]?
Answer: The Drug uptake was 52%.

Question: What about the Drug uptake [10] of the same compound?
Answer: The Drug uptake was 42%.

Question: What about the Drug uptake [11] of the same compound?
Answer: Its Drug uptake is 74%.

Question: And the Drug uptake [12]?
Answer: Its Drug uptake is 70%.

Question: And the Drug uptake [13]?
Answer: Its Drug uptake is 52%.

Question: And the Drug uptake [14]?
Answer: The Drug uptake was 77%.
